Reference: PMC9535606 (Journal of Alzheimer's Disease Reports, 2022)

Legend:
[1] = system: primary rat cortical neurons; test: 3-NP-induced cellular ROS, CellROX fluorescence; format: cell-based; settings: for ROS level compared with 3-NP-vehicle-treated group: 0.5 mM for 24 h prior to 2.5 mM 3-NP, LiCl p < 0.001, SB p < 0.01, LiBen p < 0.0001
Summary of the method: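 Primary cortical cultures came from E18 Sprague-Dawley rat cortex and were used at DIV 7–9 (neuron-enriched). Cultures were pretreated with test compound (0, 0.5, 1 or 3 mM) for 24 h, then exposed to 2.5 mM 3-NP for another 24 h. CellROX Green reagent was added, cells were washed with PBS, and ROS were quantified as fluorescence (Ex 485/Em 520 nm), with confocal imaging.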

[2] = system: primary rat cortical neurons; test: 3-NP-induced neurotoxicity, cell survival by counting Hoechst-stained nuclei; format: cell-based; settings: for Cell Survival (%): 0.5 mM for 24 h prior to 2.5 mM 3-NP for 24 h, Hoechst, % of control; for viability of cultured cortical neurons exposed to 3-NP: then 2.5 mM 3-NP 24 h
Summary of the method: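 E18 Sprague-Dawley rat cortical neurons (DIV 7–9) were pretreated with test compound for 24 h, then given 2.5 mM 3-NP for 24 h. Cells were fixed in 4% paraformaldehyde and stained with Hoechst 33342 (1:1000 in PBS, 5–15 min). Nuclei with normal morphology were counted. Survival (%) = mean surviving cells ÷ concurrent control × 100%.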

[3] = US FDA and JECFA of WHO; cited from earlier work
[4] = system: rat primary cortical neurons; test: Mitochondrial respiration, Seahorse XF Cell Mito Stress Test; format: cell-based; settings: 3 mM
Summary of the method: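 Rat primary cortical neurons on XF96 plates were pretreated with test compound (3 mM) for 24 h. They were then moved to XF assay medium for 1 h at 37 °C without CO2. Oxygen consumption rate was recorded on an XF96 analyser with serial oligomycin, FCCP and rotenone/antimycin A injections. Basal respiration, ATP production, proton leak and spare capacity were derived; mean ± SD, N=3.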

[5] = system: rat primary cortical neurons; test: Aβ25-35-induced cytotoxicity, cell survival with or without MK-801; format: cell-based; settings: for cell survival rate: 10 μM Aβ25-35 for 2 days, then 1 mM for 4 days; for protective effect against Aβ25-35 in the presence vs absence of MK-801: MK-801 10 μM, SB 1 mM, LiBen 0.5 and 1 mM
[6] = system: rat primary cortical neuronal culture; test: Oxygen glucose deprivation; format: cell-based
Summary of the method: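 For OGD, rat cortical cultures were rinsed into glucose- and pyruvate-free Neurobasal-A and held 1 h at 37 °C/5% CO2. They were then kept under 95% N2/5% CO2 (about 1.0% O2) for 4 h. Test compound was present either for the whole 53 h (0–5 mM) or only for 48 h post-OGD (0–3 mM). Viability was measured by MTT as % of the normoxic untreated control.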

[7] = system: APP/PS1 mice; test: Prepulse inhibition, sensorimotor gating; format: in vivo, mouse
Summary of the method: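 In APP/PS1 mice and WT littermates, test compound in 0.9% saline was given i.p. once daily from 5 months of age. The dose was 256 mg/kg/day for 5 months, then lowered to 200 mg/kg/day. Saline-vehicle groups served as controls. Behavioural testing took place at 5 (pre-dose), 7, 10 and 13 months of age.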

[8] = Pharmacokinetics of lithium in rat plasma after single oral dose; format: in vivo; settings: same molarity
Summary of the method: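 Male Sprague-Dawley rats (240–260 g, n=6/group) were fasted overnight and given a single gavage dose in PBS. Doses were test compound 255.3 mg/kg or sodium benzoate 287.9 mg/kg plus Li2CO3 74.2 mg/kg (equimolar). Jugular blood was drawn from 0 to 24 h into heparinised tubes, and plasma was separated at 2500×g for 15 min at 4 °C. Plasma was digested overnight in 2–5% nitric acid, filtered, and lithium measured by ICP-MS; concentration-time plots were used; mean ± SD.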

[9] = system: WT mice; test: Chronic administration safety observations in WT mice; format: in vivo, mouse
Summary of the method: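 Wild-type littermates dosed i.p. once daily from 5 months of age for 8 months with test compound in 0.9% saline (n = 27) or saline vehicle (n = 23). Dose 256 mg/kg/day for 5 months, then 200 mg/kg/day. Barnes maze at 5, 7, 10 and 13 months, scored as probe-trial target-quadrant time over total exploring time. Body weight and survival followed to 16 months.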

[10] = system: rat primary cortical neurons; test: Neurogenesis, BrdU/NeuN immunostaining after Aβ25-35; format: cell-based; settings: p < 0.0001
Summary of the method: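 Aβ25-35 was pre-aggregated at 37 °C for 24 h and applied to E18 rat cortical cultures on coverslips for 2 days. Medium was then replaced with BrdU labelling solution plus test compound for 4 days at 37 °C. Cells were fixed in PFA, blocked in 2% BSA, permeabilised with 0.03% Triton X-100 and treated with 2 N HCl. They were stained for BrdU (1:250), NeuN (1:300) and Hoechst. Triple-positive cells were expressed as % of untreated control; mean ± SD, N=3, one-way ANOVA with Student-Newman-Keuls.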

[11] = system: APP/PS1 mice; test: Amyloid plaque number in brain, Congo red staining; format: in vivo, mouse; settings: APP/PS1 mice at 16 months of age, AD/LiBen vs AD/Veh; p < 0.05
[12] = 24 h, compared with SB or LiCl treatment

O=C(O)CC[N+](=O)[O-] [3-NP, 3-nitropropionic acid, reference compound]
ROS level (fluorescent intensity) increase compared to control ([1]; 3-NP 2.5 mM, 24 h, p < 0.05): 57.5% | neuronal cell death ([2]; 3-NP 2.5 mM alone): ~50%

O=C([O-])c1ccccc1.[Na+] [SB, Sodium benzoate]
ROS level compared with 3-NP-vehicle-treated group [1]: significant decreases | acceptable daily intake level [3]: 5 mg/kg body weight | Cell Survival (%) [2]: 67.1% | spare respiratory capacity ([4]; 24 h pre-treatment): less effective than LiBen | cell survival rate [5]: 70.7% | protective effect against Aβ25-35 in the presence vs absence of MK-801 [5]: blocked by MK-801

O=C([O-])c1ccccc1.[Li+] [LiBen, lithium benzoate]
ROS level compared with 3-NP-vehicle-treated group [1]: much more significant | OGD-induced cell death / cell viability ([6]; 3 mM LiBen present for 53 hrs of the whole culture period): significantly recovered and comparable to the normoxia group | cell survival in normoxia group ([6]; 5 mM LiBen, 53 hrs): also reduced | neuroprotective property under OGD ([6]; 5 mM LiBen, 53 hrs): vanished | OGD-induced cell death ([6]; LiBen 0.3 to 3 mM added for 48 hrs post-OGD, vs 0 mM group): significantly alleviates OGD-induced cell death | Cell Survival (%) [2]: 79.0% | viability of cultured cortical neurons exposed to 3-NP ([2]; LiBen 1 mM 24 h, p < 0.005 vs 3-NP alone): significantly increase | viability of cultured cortical neurons exposed to 3-NP ([2]; LiBen 3 mM 24 h, p < 0.001 vs 3-NP alone): significantly increase | viability of cultured cortical neurons in the absence of 3-NP ([2]; LiBen 1 or 3 mM, no 3-NP): the difference was not revealed | improvement of PPI deficit ([7]; APP/PS1 mice at 13 months of age): reached significant level | prepulse inhibition (PPI) ([7]; APP/PS1 mice, i.p. once daily from 5 months of age, tested at 7, 10, 13 months): normal PPI at all time points | AUC of lithium compared with the SB + Li2CO3 mixture group [8]: also higher | Cmax of lithium compared with the SB + Li2CO3 mixture group [8]: significantly higher | ATP production [4, 12]: more reduction | proton leak [4, 12]: more reduction | spare respiratory capacity ([4]; 24 h pre-treatment): increasing tendency | basal oxygen consumption rate ([4]; 24 h pre-treatment, did not reach the significant level): reduced more basal oxygen consumption rate than the other treatment groups | cell survival rate [5]: 85.1% | protective effect against Aβ25-35 in the presence vs absence of MK-801 [5]: no differences were observed | body weight change during the experimental period ([9]; WT mice, chronic administration): without significant body weight change | survival ([9]; WT mice, chronic administration, termination time point of the experiment): at least 16 months | toxicity of chronic use ([9]; within the tested dose range (256, later 200 mg/kg/day i.p.)): did not display any toxicity | neurogenesis (BrdU+/NeuN+ cells) vs corresponding control ([10]; Aβ25-35 exposure, then 0.5 mM for 4 days): significantly improve neurogenesis | neurogenesis (BrdU+/NeuN+ cells) vs corresponding control ([10]; No Aβ25-35 exposure, 0.5 mM for 4 days): significantly improve neurogenesis | decrease in number of plaques in cortex [11]: 21.8% | decrease in number of plaques in hippocampus [11]: 27.8%

[Cl-].[Li+] [LiCl, lithium chloride, reference compound]
ROS level compared with 3-NP-vehicle-treated group [1]: significant decreases | Cell Survival (%) [2]: 61.5% | spare respiratory capacity ([4]; 24 h pre-treatment): less effective than LiBen | cell survival rate [5]: 74.0%
